Measured values from different studies.
Lines come from different studies, so protocols differ.
Target: Dual specificity tyrosine-phosphorylation-regulated kinase 1A (DYRK1A, Homo sapiens, UniProt Q13627)

`O=C(O)c1ccc2c(c1)nc(Nc1cccc(F)c1)c1ncncc12` gave a remaining activity of 1% (enzyme activity; inhibitor; radiometric; 1 µM).
`COc1cc(Nc2c(C#N)cnc3cc(OCCCN4CCN(C)CC4)c(OC)cc23)c(Cl)cc1Cl` has a remaining signal of 99.4% (cell-free assay; 0.5 µM).
With `Cn1cnc(Br)c1C1=CN(c2ncnc3[nH]cnc23)CCS1` the inhibition was 99.2% (enzyme activity; inhibitor; radiometric; 2 µM).
For `CNc1cccc2cc(C(=O)Nc3ccc(C(=O)O)cc3)c(=O)[nH]c12`, the inhibition was 28% (enzyme activity; inhibitor; 10 µM).
The remaining activity of `COc1cccc(CCNc2nc3cc(C(=O)O)ccc3c3cncnc23)c1` is reported as 40% (enzyme activity; inhibitor; radiometric; 1 µM).
`C[C@@H]1CN(c2cc(-c3nn(C)c4ccc(OC5(C)CC5)cc34)ncn2)C[C@H](C)O1` has a remaining binding of 81% (cell-free assay; competition with immobilised ligand; 1 µM).
`N#CCCc1ccc2c(c1)-c1[nH]c3ccc([N+](=O)[O-])cc3c1CC(=O)N2` has a remaining signal of 85.9% (cell-free assay; 0.5 µM).
For `CC(=O)N1CCC(c2ccc(C(=O)NC(=N)N)cc2C(F)(F)F)CC1`, the remaining binding was 74% (cell-free assay; competition with immobilised ligand; 1 µM).
`Cn1c2c(c3ccc(Cl)c(Cl)c31)C(C#N)C(C)(C)NC2=O` (stereo not shown) gave a ΔTm of 3.2 °C (thermal stability; DSF; 10 µM).
`Cc1c[nH]c2nccc(Oc3c(F)cc(Nc4cc(Cl)nc(N)n4)cc3F)c12` has a remaining binding of 88% (cell-free assay; competition with immobilised ligand; 0.1 µM).
`Nc1ncnc2occ(-c3ccc(NC(=O)Nc4cc(C(F)(F)F)ccc4F)cc3)c12` gave a remaining signal of 58% (cell-free assay; 20 µM).
For `N#Cc1cccc(Nc2nc3cc(C(=O)O)ccc3c3cnccc23)c1`, the remaining activity was -1% (enzyme activity; inhibitor; radiometric; 1 µM).
`Cn1c2c(Cl)c(Cl)ccc2c2cc[nH]c(=O)c21` gave a ΔTm of 2.6 °C (thermal stability; DSF; 10 µM).
`O=C(N1CCS(=O)(=O)CC1)N1C[C@H](c2ccc(OC(F)(F)F)cc2)C[C@H](c2nc(C3CC3)no2)C1` has a remaining binding of 100% (cell-free assay; competition with immobilised ligand; 1 µM).
`O=C(O)c1ccc2c(c1)nc(Nc1ccccc1)c1ncncc12` gave a remaining activity of 3% (enzyme activity; inhibitor; radiometric; 1 µM).
The remaining binding of `COc1ccc2c(O[C@@H]3C[C@H]4C(=O)N[C@]5(C(=O)O)CC5/C=C\CCCCC[C@H](NC(=O)OC5CCCC5)C(=O)N4C3)cc(-c3csc(NC(=O)C(C)C)n3)nc2c1C` (stereo partly shown) is reported as 79% (cell-free assay; competition with immobilised ligand; 1 µM).
For `O=C(O)c1ccc2c(c1)nc(Nc1ccc(Cl)cc1)c1ccncc12`, the remaining activity was 2% (enzyme activity; inhibitor; radiometric; 1 µM).
The remaining binding of `COCCOc1nc(-c2ccc(Cl)nc2)nc2c1CN(C(=O)c1ncn3ccccc13)CC2` is reported as 78% (cell-free assay; competition with immobilised ligand; 0.1 µM).
`CCCS(=O)(=O)Nc1ccc(F)c(C(=O)c2c[nH]c3ncc(-c4ccc(Cl)cc4)cc23)c1F` gave an inhibition of under 10% (enzyme activity; inhibitor; 1 µM).
The inhibition of `CN(C)C1CCN(CC#Cc2nn(C3CCCC3)c3nc(NCc4ccccc4)ncc23)C1` (stereo not shown) is reported as 4% (enzyme activity; inhibitor; FRET; 1 µM).
With `Cn1c2c(c3ccc(Cl)c(Cl)c31)C(C#N)C1(CCNCC1)NC2=O` (racemic) the ΔTm was 2.5 °C (thermal stability; DSF; 10 µM).
With `O=C(O)c1ccc2c(c1)nc(Nc1ccccc1)c1ccncc12` the remaining activity was 6% (enzyme activity; inhibitor; radiometric; 1 µM).
`CCN1/C(=C/C(C)=O)Sc2ccc(OC)cc21` gave a remaining signal of 28.9% (cell-free assay; 0.5 µM).
The remaining binding of `O=C(Nc1cccnn1)N1CC(C/C=C/c2cncc(Oc3ccc(C(F)(F)F)cn3)n2)C1` is reported as 75% (cell-free assay; competition with immobilised ligand; 1 µM).
For `Cn1c2c(Cl)c(Cl)ccc2c2cn[nH]c(=O)c21`, the ΔTm was 1.3 °C (thermal stability; DSF; 10 µM).
`COc1cc2ncnc(Nc3ccc(Oc4ccccc4)cc3C)c2cc1OC` gave an inhibition of -1% (enzyme activity; inhibitor; 1 µM).
The remaining activity of `O=C(O)c1ccc2c(c1)nc(NCc1ccccc1)c1ncncc12` is reported as 61% (enzyme activity; inhibitor; radiometric; 1 µM).
For `CC/C(=N\NC(=O)NCc1cccc(O)c1)c1ccc(O)c(C)c1O`, the inhibition was -4.7% (enzyme activity; inhibitor; 0.1 µM).
For `CC(C)[C@H](CO)Nc1nc(Nc2cccc(Cl)c2)c2ncn(C(C)C)c2n1`, the remaining signal was 65.4% (cell-free assay; 0.5 µM).
The remaining binding of `O=S(=O)(NC1CCC(c2cc(F)ccc2F)(S(=O)(=O)c2ccc(Cl)cc2)CC1)C(F)(F)F` (stereo not shown) is reported as 78% (cell-free assay; competition with immobilised ligand; 1 µM).
`Cc1ccc(C(=O)Nc2ccc(CN3CCN(C)CC3)c(C(F)(F)F)c2)cc1C#Cc1cnc2cccnn12` has a remaining signal of 81% (cell-free assay; 23.5 nM).
